Test results reported in ChEMBL document CHEMBL1629431, “Synthesis and antitumor activity of some 2, 3-disubstituted quinazolin-4(3H)-ones and 4, 6- disubstituted- 1, 2, 3, 4-tetrahydroquinazolin-2H-ones” (2010).

Assays:
Format in all cases: functional
SK-MEL-2 = assay: Growth inhibition of human SK-MEL-2 cells at 10 uM after 48 hrs by coulter counter method; details: SK-MEL-2, 48 h, read-out: GI
Summary of the method: (§1)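 Single high-dose NCI 60-cell-line panel screen across nine tumor subpanels. Test solutions (0.2 mL) were added in duplicate to wells holding 1.8 mL of culture at 6 × 10⁴ cells/mL. Controls got PBS and DMSO at identical dilutions. Incubation was 48 h at 37 °C in humidified 5% CO₂. Cells were diluted 10-fold in saline, Coulter-counted and dilution-corrected. Results were expressed as percent growth inhibition versus control.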

OVCAR-8 = assay: Growth inhibition of human OVCAR8 cells at 10 uM after 48 hrs by coulter counter method; details: OVCAR-8, 48 h, read-out: GI; summary of the method: as §1
SR = assay: Growth inhibition of human SR cells at 10 uM after 48 hrs by coulter counter method; details: read-out: GI; summary of the method: as §1
NCI-H226 = assay: Growth inhibition of human NCI-H226 cells at 10 uM after 48 hrs by coulter counter method; details: NCI-H226, 48 h, read-out: GI; summary of the method: as §1
KM12 = assay: Growth inhibition of human KM12 cells at 10 uM after 48 hrs by coulter counter method; details: KM12, 48 h, read-out: GI; summary of the method: as §1
UACC-62 = assay: Growth inhibition of human UACC62 cells at 10 uM after 48 hrs by coulter counter method; details: UACC-62, 48 h, read-out: GI; summary of the method: as §1
SN12C = assay: Growth inhibition of human SN12C cells at 10 uM after 48 hrs by coulter counter method; details: read-out: GI; summary of the method: as §1
PC-3 = assay: Growth inhibition of human PC3 cells at 10 uM after 48 hrs by coulter counter method; details: PC-3, 48 h, read-out: GI; summary of the method: as §1
U-251 = assay: Growth inhibition of human U251 cells at 10 uM after 48 hrs by coulter counter method; details: U-251, 48 h, read-out: GI; summary of the method: as §1
MOLT-4 = assay: Growth inhibition of human MOLT4 cells at 10 uM after 48 hrs by coulter counter method; details: MOLT-4, 48 h, read-out: GI; summary of the method: as §1
MDA-MB-468 = assay: Growth inhibition of human MDA-MB-468 cells at 10 uM after 48 hrs by coulter counter method; details: MDA-MB-468, 48 h, read-out: GI; summary of the method: as §1
SF-268 = assay: Growth inhibition of human SF268 cells at 10 uM after 48 hrs by coulter counter method; details: SF-268, 48 h, read-out: GI; summary of the method: as §1
SF-539 = assay: Growth inhibition of human SF539 cells at 10 uM after 48 hrs by coulter counter method; details: SF-539, 48 h, read-out: GI; summary of the method: as §1
MCF7 = assay: Growth inhibition of human MCF7 cells at 10 uM after 48 hrs by coulter counter method; details: MCF7, 48 h, read-out: GI; summary of the method: as §1
UO-31 = assay: Growth inhibition of human UO31 cells at 10 uM after 48 hrs by coulter counter method; details: UO-31, 48 h, read-out: GI; summary of the method: as §1
HL-60(TB) = assay: Growth inhibition of human HL-60(TB) cells at 10 uM after 48 hrs by coulter counter method; details: HL-60, 48 h, read-out: GI
Summary of the method: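 Part of the NCI 60-cell-line single-high-dose panel. Cells were seeded at 6 × 10⁴ cells/mL with test solution in duplicate wells, alongside PBS/DMSO controls at identical dilutions. Plates were held 48 h at 37 °C in a humidified 5% CO₂ incubator. Cells were then diluted 10-fold in saline and counted by Coulter counter, with counts corrected for dilution. Results are percent growth of treated cells, reported as GI %.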

M14 = assay: Growth inhibition of human M14 cells at 10 uM after 48 hrs by coulter counter method; details: M14, 48 h, read-out: GI; summary of the method: as §1
[1] = Growth inhibition of human Hs 578T cells at 10 uM after 48 hrs by coulter counter method; details: read-out: GI; summary of the method: as §1
IGROV-1 = assay: Growth inhibition of human IGROV1 cells at 10 uM after 48 hrs by coulter counter method; details: IGROV-1, 48 h, read-out: GI; summary of the method: as §1
SK-MEL-28 = assay: Growth inhibition of human SK-MEL-28 cells at 10 uM after 48 hrs by coulter counter method; details: SK-MEL-28, 48 h, read-out: GI; summary of the method: as §1
NCI-H522 = assay: Growth inhibition of human NCI-H522 cells at 10 uM after 48 hrs by coulter counter method; details: NCI-H522, 48 h, read-out: GI; summary of the method: as §1
K562 = assay: Growth inhibition of human K562 cells at 10 uM after 48 hrs by coulter counter method; details: K562, 48 h, read-out: GI; summary of the method: as §1
HCT-116 = assay: Growth inhibition of human HCT116 cells at 10 uM after 48 hrs by coulter counter method; details: HCT-116, 48 h, read-out: GI; summary of the method: as §1
NCI-H23 = assay: Growth inhibition of human NCI-H23 cells at 10 uM after 48 hrs by coulter counter method; details: NCI-H23, 48 h, read-out: GI; summary of the method: as §1
T47D = assay: Growth inhibition of human T47D cells at 10 uM after 48 hrs by coulter counter method; details: read-out: GI; summary of the method: as §1
A549 = assay: Growth inhibition of human A549 cells at 10 uM after 48 hrs by coulter counter method; details: A549, 48 h, read-out: GI; summary of the method: as §1
SK-OV-3 = assay: Growth inhibition of human SKOV3 cells at 10 uM after 48 hrs by coulter counter method; details: SK-OV-3, 48 h, read-out: GI; summary of the method: as §1
COLO 205 = assay: Growth inhibition of human COLO205 cells at 10 uM after 48 hrs by coulter counter method; details: COLO 205, 48 h, read-out: GI; summary of the method: as §1
MDA-MB-231 = assay: Growth inhibition of human MDA-MB-231 cells at 10 uM after 48 hrs by coulter counter method; details: MDA-MB-231, 48 h, read-out: GI; summary of the method: as §1
SNB-75 = assay: Growth inhibition of human SNB75 cells at 10 uM after 48 hrs by coulter counter method; details: SNB-75, 48 h, read-out: GI; summary of the method: as §1
OVCAR-4 = assay: Growth inhibition of human OVCAR4 cells at 10 uM after 48 hrs by coulter counter method; details: OVCAR-4, 48 h, read-out: GI; summary of the method: as §1
786-0 = assay: Growth inhibition of human 786-0 cells at 10 uM after 48 hrs by coulter counter method; details: 786-0, 48 h, read-out: GI; summary of the method: as §1
CCRF-CEM = assay: Growth inhibition of human CCRF-CEM cells at 10 uM after 48 hrs by coulter counter method; details: read-out: GI; summary of the method: as §1
CAKI-1 = assay: Growth inhibition of human Caki1 cells at 10 uM after 48 hrs by coulter counter method; details: CAKI-1, 48 h, read-out: GI; summary of the method: as §1
HOP-92 = assay: Growth inhibition of human HOP92 cells at 10 uM after 48 hrs by coulter counter method; details: HOP-92, 48 h, read-out: GI; summary of the method: as §1

Row | SMILES | inhibition of growth at 10 µM (SK-MEL-2) [%] | inhibition of growth at 10 µM (SR) [%] | inhibition of growth at 10 µM (NCI-H226) [%] | inhibition of growth at 10 µM (KM12) [%] | inhibition of growth at 10 µM (UACC-62) [%] | inhibition of growth at 10 µM (SN12C) [%] | inhibition of growth at 10 µM (PC-3) [%] | inhibition of growth at 10 µM (U-251) [%] | inhibition of growth at 10 µM (MOLT-4) [%] | inhibition of growth at 10 µM (MDA-MB-468) [%] | inhibition of growth at 10 µM (SF-268) [%] | inhibition of growth at 10 µM (SF-539) [%] | inhibition of growth at 10 µM (MCF7) [%] | inhibition of growth at 10 µM (UO-31) [%] | inhibition of growth at 10 µM (HL-60(TB)) [%] | inhibition of growth at 10 µM (M14) [%] | inhibition of growth at 10 µM [1] [%] | inhibition of growth at 10 µM (IGROV-1) [%] | inhibition of growth at 10 µM (SK-MEL-28) [%] | inhibition of growth at 10 µM (NCI-H522) [%] | other results
1 | COc1ccc(-n2c(SC)nc3ccccc3c2=O)cc1 | 30 | 30 | 30 | 30 | 30 | 30 | 30 | 30 | 30 | 30 | 30 | 30 | 30 | 30 | 30 | 30 | 30 | 30 | 30 | 30 | inhibition of growth at 10 µM (OVCAR-8): 30%; inhibition of growth at 10 µM (K562): 30.1%; inhibition of growth at 10 µM (HCT-116): 30%; inhibition of growth at 10 µM (NCI-H23): 30%; inhibition of growth at 10 µM (T47D): 30%; inhibition of growth at 10 µM (A549): 30%; inhibition of growth at 10 µM (SK-OV-3): 30%; inhibition of growth at 10 µM (COLO 205): 30%; inhibition of growth at 10 µM (MDA-MB-231): 30%; inhibition of growth at 10 µM (SNB-75): 30%; inhibition of growth at 10 µM (OVCAR-4): 30%; inhibition of growth at 10 µM (786-0): 30%; inhibition of growth at 10 µM (CCRF-CEM): 30%; inhibition of growth at 10 µM (CAKI-1): 30%
2 | COc1ccc(C(=O)CSc2nc3ccccc3c(=O)n2-c2ccc(Cl)cc2)cc1 | 34.2 | 30 | 30 | 30 | 42.2 | 30 | 30 | 65.1 | 30 | 35.4 | 48.8 | 48.6 | 30 | 37.2 | 30 | 38.4 | 30 | 48.9 | 37.3 | < 30 | inhibition of growth at 10 µM (OVCAR-8): 76.2%; inhibition of growth at 10 µM (HCT-116): 30%; inhibition of growth at 10 µM (NCI-H23): 30%; inhibition of growth at 10 µM (T47D): 30%; inhibition of growth at 10 µM (SK-OV-3): 44.7%; inhibition of growth at 10 µM (COLO 205): 48.9%; inhibition of growth at 10 µM (MDA-MB-231): 40.9%; inhibition of growth at 10 µM (SNB-75): 71.1%; inhibition of growth at 10 µM (OVCAR-4): 53.5%; inhibition of growth at 10 µM (786-0): 41.3%
3 | COc1ccc(-c2nnc(Nc3nc4ccccc4c(=O)n3-c3ccccc3)s2)cc1 | 30 | 30 | 30 | 30 | 30 | 30 | 30 | 30 | 30 | 30 | 30 | 30 | 30 | 30 | 30 | 30 | 30 | 30 | 30 | 30 | inhibition of growth at 10 µM (HOP-92): 30%; inhibition of growth at 10 µM (K562): 30%; inhibition of growth at 10 µM (HCT-116): 30%; inhibition of growth at 10 µM (NCI-H23): 30%; inhibition of growth at 10 µM (T47D): 30%; inhibition of growth at 10 µM (A549): 30%; inhibition of growth at 10 µM (SK-OV-3): 30%; inhibition of growth at 10 µM (COLO 205): 58.9%; inhibition of growth at 10 µM (MDA-MB-231): 30%; inhibition of growth at 10 µM (SNB-75): 30%; inhibition of growth at 10 µM (OVCAR-4): 30%; inhibition of growth at 10 µM (786-0): 30%; inhibition of growth at 10 µM (CCRF-CEM): 30%; inhibition of growth at 10 µM (CAKI-1): 30%
